Bioassay records from PubChem.
Lipid droplet: modulators of hepatic lipid droplet formation; AML12 mouse hepatocytes, oleate lipid droplets, BODIPY imaging; inhibition, % at 6.5 µM; actives 0.4% (n = 240,000);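 active means lipid droplet intensity inhibited by at least 50%, with more than 500 cells counted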
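material = mouse AML12 hepatocyte cell line, fixed after treatment | also added = 100 µM oleic acid challenge | doses = compound at 6.5 µM only | schedule = overnight exposure | technique = Image-based BODIPY and DAPI two-channel analysis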
LANA-H2A inh: blocks KSHV LANA binding to histone H2A/H2B. Q9QR71. cell-free LANA-H2A/H2B peptide, fluorescence polarization. inhibition, % (no concentration beside the values). actives 0.6% (n = 320,000). AID 2629; in the data active means inhibition mostly above about 10%, no sharp cut-off; inactive means mostly below about 6.7%
GSK3A inh: inhibitors of human GSK-3 alpha kinase; AID 2650; ADP-Glo luminescence, 60 min; inhibition, % at 10 µM; actives 0.1% (n = 320,000);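 active means more than half of replicates show inhibition above 20%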;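 further: GST-tagged GSK-3 alpha with peptide substrate and 25 µM ATP; 0% = DMSO neutral wells and 100% = GW8510 positive control wells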
TAG inh: inhibitors of triacylglycerol accumulation | H9c2 cells, Nile Red lipid (TAG) fluorescence; cells loaded with 200 µM oleic acid | inhibition, % at 12.5 µM | actives 0.66% (n = 230,000) | AID 651582;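 active means pattern-corrected inhibition of lipid staining of at least 50% with the nuclear-stain viability signal not falling by more than 50%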;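 further: 0% = DMSO wells and 100% = triacsin C control wells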
STK33 inh: inhibitors of human STK33 kinase; Q9BYT3; actives 0.073% (n = 320,000); inhibition, % at 10 µM; purified STK33, MBP phosphorylation, ADP-Glo luminescence; AID 2661;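 active means inhibition at or above 25%, using the most active replicate where run in duplicate; inactive means inhibition below 25%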
Target sequence (Q9BYT3 whole entry, looked up): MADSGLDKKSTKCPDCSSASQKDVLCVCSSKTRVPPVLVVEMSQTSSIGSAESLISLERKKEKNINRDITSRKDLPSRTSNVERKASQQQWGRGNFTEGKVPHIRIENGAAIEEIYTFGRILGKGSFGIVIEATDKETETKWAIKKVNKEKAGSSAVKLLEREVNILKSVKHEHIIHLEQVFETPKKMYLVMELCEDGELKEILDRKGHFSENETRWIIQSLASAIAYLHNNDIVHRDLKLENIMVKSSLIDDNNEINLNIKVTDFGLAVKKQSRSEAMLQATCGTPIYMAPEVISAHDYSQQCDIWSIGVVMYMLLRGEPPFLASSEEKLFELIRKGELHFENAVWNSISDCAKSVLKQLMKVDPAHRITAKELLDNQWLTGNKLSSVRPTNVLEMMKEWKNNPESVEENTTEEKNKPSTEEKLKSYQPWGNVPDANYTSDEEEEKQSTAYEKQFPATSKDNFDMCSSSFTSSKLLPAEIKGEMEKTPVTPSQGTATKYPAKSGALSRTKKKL
GSK3beta inhib: blocks human GSK3beta kinase activity | P49841 | GST-GSK3beta kinase, ADP-Glo luminescence, 60 min; hits give low values | activity score (negative = inhibition), % at 10 µM | actives 0.038% (n = 300,000);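 active means more than half of replicate wells score below -50%, meaning over 50% inhibition versus plate controls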;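 further: 0% = median DMSO wells and -100% = median GW8510 positive control wells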
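Assay system: GST-tagged human GSK3beta kinase, cell-free; Input: 1.6 ng GSK3beta; Medium: Tris/MgCl2 kinase buffer; Timing: 60 min enzyme reaction, room temperature; Signal: ADP-Glo luminescence quantifying ADP generated by kinase; Evaluation: score relative to plate controls; Benchmarks: DMSO neutral wells and GW8510 at 20 µM as positive.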
* hit, by the source's call. This is a sample that favours compounds with a hit; in the whole collection about 1.3% have one here.

`CCCCCCOc1ccc(/C=C/C(=O)N2CCOCC2)cc1OC` gave Lipid droplet -1.0, LANA-H2A inh 11.4*, GSK3A inh -0.8, TAG inh -16.3, STK33 inh 1.1 and GSK3beta inhib 0.4.
For Clc1ccc(OCCN2CCOCC2)cc1Cl the results were Lipid droplet 42.9, LANA-H2A inh 17.0*, GSK3A inh -1.5, TAG inh 7.6 and STK33 inh -1.0.
Screening O=C(COC(=O)c1cccc(S(=O)(=O)N2CCc3ccccc32)c1)Nc1ncc(C(F)(F)F)cc1Cl returned Lipid droplet -1.2, LANA-H2A inh -3.0, GSK3A inh -1.1, TAG inh 0.5, STK33 inh -1.4 and GSK3beta inhib 3.0.
`C[C@H](NC(=O)Cc1cccc2ccccc12)C(=O)NCc1ccccc1` gave Lipid droplet -6.4, LANA-H2A inh 16.4*, GSK3A inh -1.5, TAG inh 11.5, STK33 inh 2.0 and GSK3beta inhib 0.8.
COC(=O)[C@H](Cc1c[nH]c2ccccc12)NC(=O)Cc1c[nH]c2ccccc12 was read as Lipid droplet -4.3, LANA-H2A inh 9.5, GSK3A inh -4.1, STK33 inh -0.4 and GSK3beta inhib 0.8.
Cc1ccc(/C=N/N2CCN(c3ccccn3)CC2)cc1 was read as Lipid droplet 3.8, LANA-H2A inh 1.9, GSK3A inh -6.8, TAG inh -4.8, STK33 inh -1.1 and GSK3beta inhib 3.0.
`Oc1ccccc1/C=N/Nc1nc2ccccc2o1` gave Lipid droplet -9.2, LANA-H2A inh -0.6, GSK3A inh -4.0, TAG inh 62.8*, STK33 inh 0.2 and GSK3beta inhib 3.9.
For O=C(C[n+]1ccc(/C=N/O)cc1)NC1CCCCC1 the results were Lipid droplet -5.3, LANA-H2A inh 17.5*, GSK3A inh 1.2, TAG inh 1.1, STK33 inh 0.8 and GSK3beta inhib -4.3.
For COc1ccccc1N(CC(O)COc1ccccc1C)S(=O)(=O)c1ccccc1 (centres undefined) the results were Lipid droplet -10.8, LANA-H2A inh 1.7, GSK3A inh -2.3, STK33 inh -1.9 and GSK3beta inhib -0.5.
CN(C)CCOC(c1ccccc1)c1ccccc1 (tested in a mixture with another compound) was read as Lipid droplet -22.4, LANA-H2A inh 12.6*, GSK3A inh -1.6, TAG inh 6.0, STK33 inh -0.5 and GSK3beta inhib -0.8.
For COc1ccc(NC(=O)C2(C)Cc3c(-c4ccc(NC(C)=O)cc4)ccnc3O2)cn1 (centres undefined) the results were TAG inh 11.0.
`C=CCNC(=S)NNC(=O)C(CCCC)CC(C)(C)O` (centres undefined) gave Lipid droplet inconclusive, LANA-H2A inh 0.5, GSK3A inh -2.2, TAG inh -2.7, STK33 inh -2.2 and GSK3beta inhib 2.1.
For COC(=O)Cc1nnc(NC(=O)C(C)C)s1 the results were Lipid droplet -3.3, LANA-H2A inh -7.5, GSK3A inh -1.2, STK33 inh -0.2 and GSK3beta inhib -0.4.
CCn1c(=N)n(CC(=O)c2ccc(OC)cc2)c2ccccc21 was read as LANA-H2A inh -4.6, GSK3A inh -0.2, TAG inh 33.4, STK33 inh -0.1 and GSK3beta inhib 5.5.
`COC(=O)c1cc(COC(=O)c2nc3nc(C)cc(C)n3n2)oc1C` gave Lipid droplet 1.9, LANA-H2A inh -5.4, GSK3A inh 0.5, TAG inh -9.6, STK33 inh 1.2 and GSK3beta inhib -2.2.
For COc1ccc(OC)c(N/C(N)=N/c2nc(C)cc(C)n2)c1 the results were Lipid droplet -7.7, LANA-H2A inh -0.1, GSK3A inh -0.5, TAG inh -23.8, STK33 inh -0.4 and GSK3beta inhib 1.0.
CCOC(=O)N1CCN(C(=O)c2cc3cc(C)ccc3[nH]2)CC1 was read as Lipid droplet 5.5, LANA-H2A inh 12.8*, GSK3A inh -0.1, STK33 inh -1.1 and GSK3beta inhib -3.1.
`Cc1cc(N2CCN(c3ccccc3)CC2)n2c(n1)nc1ccccc12` gave LANA-H2A inh 2.4, GSK3A inh 55.6*, STK33 inh 1.1 and GSK3beta inhib -1.4.
Cc1ccc(-c2csc3nc4c5ccccc5c(NCCCN(C)C)nn4c(=O)c23)cc1 was read as Lipid droplet 3.8, LANA-H2A inh -8.9, GSK3A inh 18.4, TAG inh 59.3*, STK33 inh 0.9 and GSK3beta inhib -1.7.
COc1cc(C=NCC2OCCc3ccccc32)cc(OC)c1 (centres undefined) was read as Lipid droplet 24.9, LANA-H2A inh 17.5*, GSK3A inh -1.1, STK33 inh -0.4 and GSK3beta inhib 0.7.
`COCCCN(C(=O)Nc1ccccc1)C(C)c1ccncc1` (centres undefined) gave LANA-H2A inh 2.3, GSK3A inh -0.9, TAG inh 1.5, STK33 inh -1.3 and GSK3beta inhib 1.2.
Screening Cc1nc2c(C)cccn2c1/C(O)=C1\C(=O)C(=O)N(CCN(C)C)C1c1ccccc1 (centres undefined) returned Lipid droplet 13.9, LANA-H2A inh 11.6*, GSK3A inh 0.8, TAG inh -8.3, STK33 inh -1.8 and GSK3beta inhib 3.2.
For CC(C)c1ccc(N(CC(=O)NC2CCCCC2)C(=O)CNC(=O)c2ccco2)cc1 the results were Lipid droplet 7.9, LANA-H2A inh 39.0*, GSK3A inh 0.4, STK33 inh -0.5 and GSK3beta inhib 3.0.
`CCOc1ccccc1NC(=O)CSc1nnc(Cc2ccc(OC)cc2)c(=O)n1N` gave LANA-H2A inh -0.8, GSK3A inh 0.5, TAG inh 38.1, STK33 inh -1.0 and GSK3beta inhib 3.0.
Screening O=C(Cn1ccc2cc(S(=O)(=O)N3CCCC3)ccc21)NCCc1ccccc1 returned Lipid droplet -37.8, LANA-H2A inh 11.6*, GSK3A inh 13.0, STK33 inh -1.5 and GSK3beta inhib 1.0.
Screening N[C@@H](Cc1ccccc1)c1nnc(SCc2ccccc2Cl)o1 returned Lipid droplet -15.1, LANA-H2A inh 9.1, GSK3A inh 0.8, TAG inh -0.4, STK33 inh -0.7 and GSK3beta inhib 5.5.
Screening COCC1CCCCN1Cc1cn(-c2ccccc2)nc1-c1ccc2c(c1)OCO2 (centres undefined) returned Lipid droplet 18.7, LANA-H2A inh 5.4, GSK3A inh 0.4, TAG inh 2.5, STK33 inh -0.5 and GSK3beta inhib -3.1.
Screening CC(=NNc1nc2ccccc2o1)c1ncccn1 returned TAG inh 50.6*.
`CC(=O)c1ccc2c(c1)N(CCCN(C)C)c1ccccc1S2` gave TAG inh 20.2.
`COc1cc(C(=S)N2CCCC2)cc(OC)c1OS(=O)(=O)c1ccc(NC(C)=O)cc1` gave Lipid droplet 5.4, LANA-H2A inh -3.5, GSK3A inh -3.4, STK33 inh 0.0 and GSK3beta inhib 1.6.
